Assay results collected from several papers.
USP51: Ubiquitin carboxyl-terminal hydrolase 51 (USP51, Homo sapiens, UniProt Q70EK9)
SLC6A3: Sodium-dependent dopamine transporter (SLC6A3, Homo sapiens, UniProt Q01959)
DRD3: D(3) dopamine receptor (DRD3, Homo sapiens, UniProt P35462)
CA12: Carbonic anhydrase 12 (CA12, Homo sapiens, UniProt O43570)

With `CN1C(=O)/C(=C2/C(=O)Nc3ccccc32)c2ccccc21` the inhibition was 48% (USP51; enzyme activity; inhibitor; 5 µM).
`Fc1ccc(C(c2ccc(F)cc2)c2nnnn2CCCCN2CCC(Cc3ccc(Cl)c(Cl)c3)CC2)cc1` gave an inhibition of 68.9% (SLC6A3; transporter uptake; inhibitor; HEK293; 1 µM).
`C=CCn1c(SCC(=O)NC2=NN(c3ccccc3)C(=O)C2)nnc1-c1cccs1` gave an inhibition of -4.7% (DRD3; enzyme activity; inhibitor; 10 µM).
The inhibition of `CCOC(=O)C1CSc2[nH]c(=O)sc2C1c1cn(-c2ccccc2)nc1-c1ccccc1` (stereo not shown) is reported as 46.7% (CA12; enzyme activity; inhibitor; absorbance; 1 µM).
The inhibition of `c1ccc(CCCC2CCN(CCCn3nnnc3C(c3ccccc3)c3ccccc3)CC2)cc1` is reported as 30.4% (SLC6A3; transporter uptake; inhibitor; HEK293; 1 µM).
`COc1ccccc1N1CCN(CCCCN2C(=O)C3CCCCN3C2=O)CC1` (stereo not shown) has an inhibition of 47.5% (DRD3; enzyme activity; inhibitor; 10 µM).
With `COc1cc2c(cc1OC)-c1cc3ccc(OC)c(OC)c3c[n+]1CC2` the inhibition was 51% (USP51; enzyme activity; inhibitor; 5 µM).
The inhibition of `CCN(c1cc(C#CCN2CCOCC2)cc(C(=O)NCc2c(C)cc(C)[nH]c2=O)c1C)[C@H]1CC[C@H](N(C)CCOC)CC1` is reported as 10% (Protein arginine N-methyltransferase 1 (PRMT1, Homo sapiens, UniProt Q99873); enzyme activity; inhibitor; 1 µM).
For `OC(CNCc1cccc(Oc2nnnn2-c2ccccc2)c1)c1ccccc1` (stereo not shown), the inhibition was 29.3% (DRD3; enzyme activity; inhibitor; 10 µM).
For `COC(=O)C[C@](O)(CCCC(C)(C)O)C(=O)O[C@@H]1C(OC)=C[C@]23CCCN2CCc2cc4c(cc2[C@H]13)OCO4`, the inhibition was 0% (USP51; enzyme activity; inhibitor; 5 µM).
With `COc1ccccc1N1CCN(CC(O)Cn2cnc3c2c(=O)n(C)c(=O)n3C)CC1` (stereo not shown) the inhibition was -20.3% (DRD3; enzyme activity; inhibitor; 10 µM).
`Cc1ccc(-c2nn(-c3ccccc3)cc2C2c3sc(=O)[nH]c3SC3C(=O)N(c4ccccc4)C(=O)C32)cc1` (stereo not shown) has an inhibition of 73.9% (CA12; enzyme activity; inhibitor; absorbance; 10 µM).
For `Cc1ccc(Nc2nccc(N(C)c3ccc4c(C)n(C)nc4c3)n2)cc1S(N)(=O)=O`, the inhibition was 66% (Tyrosine-protein kinase Lyn (Lyn, Mus musculus, UniProt P25911); enzyme activity; inhibitor; 0.3 µM).
The inhibition of `CCOC(=O)C1CSc2[nH]c(=O)sc2C1c1cn(-c2ccccc2)nc1-c1ccc(OC)cc1` (stereo not shown) is reported as 37.6% (CA12; enzyme activity; inhibitor; absorbance; 0.1 µM).
`C[Se]CC[C@H](N)C(=O)O` has an inhibition of 34% (USP51; enzyme activity; inhibitor; 5 µM).
For `CCOC(=O)C1CSc2[nH]c(=O)sc2C1c1cn(-c2ccccc2)nc1-c1ccc(Br)cc1` (stereo not shown), the inhibition was 31.5% (CA12; enzyme activity; inhibitor; absorbance; 0.1 µM).
`CCCCC/C=C\C/C=C\CCCCCCCC(=O)O` has an inhibition of 100% (USP51; enzyme activity; inhibitor; 5 µM).
For `O=C(c1ccc(Cl)cc1)N(Cc1ccccc1)C1CCCCC1`, the inhibition was 48.8% (SLC6A3; cell-free assay; 10 µM).
With `O=C1c2cccc(O)c2C(=O)c2c(O)cccc21` the inhibition was 14% (USP51; enzyme activity; inhibitor; 5 µM).
`FC(F)(F)c1cccc(-c2ccc(CNCCCN3CCOCC3)o2)c1` has an inhibition of 50.7% (DRD3; enzyme activity; inhibitor; 10 µM).
For `O=C1NC(=S)C(=Cc2cn(-c3ccccc3)nc2-c2ccc(Br)cc2)S1`, the inhibition was 49.8% (CA12; enzyme activity; inhibitor; absorbance; 10 µM).
For `CNc1cc(Oc2cc(C(=O)Nc3cc(N4CCN(C)CC4)cc(C(F)(F)F)c3)ccc2C)ncn1`, the inhibition was -18% (Serine/threonine-protein kinase ATR (ATR, Homo sapiens, UniProt Q13535); target engagement in cells; inhibitor; chemoproteomics; Huh-7; 1 µM).
`CC(C)=CCC[C@](C)(O)[C@H]1CC[C@]2(C)[C@@H]1[C@H](O)C[C@@H]1[C@@]3(C)CC[C@H](O[C@@H]4O[C@H](CO)[C@@H](O)[C@H](O)[C@H]4O[C@@H]4O[C@H](CO)[C@@H](O)[C@H](O)[C@H]4O)C(C)(C)[C@@H]3CC[C@]12C` gave an inhibition of 0% (USP51; enzyme activity; inhibitor; 5 µM).
For `Cc1ccccc1N1CCN(CCCCN2C(=O)C3CCCN3C2=O)CC1` (stereo not shown), the inhibition was 47.3% (DRD3; enzyme activity; inhibitor; 10 µM).
With `Clc1ccc(C(c2ccccc2)c2nnnn2CCCCN2CCN(CCc3ccccc3)CC2)cc1` (stereo not shown) the inhibition was 62.1% (SLC6A3; transporter uptake; inhibitor; HEK293; 1 µM).
